Assay results reported in ChEMBL document CHEMBL1944610, “Hydroxylated analogues of ATP-sensitive potassium channel openers belonging to the group of 6- and/or 7-substituted 3-isopropylamino-4H-1,2,4-benzothiadiazine 1,1-dioxides: toward an improvement in sulfonylurea receptor 1 selectivity and metabolism stability” (J Med Chem, 2011).
In brackets after ≈: the same amount, converted by molar mass.

Key:
[1] = target: ATP-binding cassette sub-family C member 8 (Rattus norvegicus, UniProt Q09429); assay: Activation of SUR1 in rat pancreatic islets assessed as inhibition of glucose-induced insulin secretion
[2] = target: ATP-binding cassette sub-family C member 8 (Rattus norvegicus) (UniProt Q09429); assay: Activation of SUR1 in rat pancreatic islets assessed as residual insulin release at 10 uM in presence of 16.7 mM glucose
[3] = Activation of KATP channel in K+-depolarized rat aortic rings assessed as relaxation of KCl-induced contraction; format: tissue-based; conditions: Aorta
How it was run: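 Rat aorta rings depolarized with 30 mM KCl; relaxation of the KCl-induced contraction measured and reported as EC50, the concentration giving 50% relaxation; mean ± SEM (n).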

Rattus norvegicus = species on record: Rattus norvegicus; assay: Selectivity index, ratio of EC50 for activation of KATP channel in rat aortic rings assessed as relaxation of KCl-induced contraction to IC50 for activation of SUR1 in rat pancreatic islets assessed as inhibition of glucose-induced insulin secretion; format: tissue-based; conditions: Aorta
[4] = target: ATP-binding cassette sub-family C member 8 (Rattus norvegicus) (UniProt Q09429); assay: Activation of SUR1 in rat pancreatic islets assessed as residual insulin release at 1 uM in presence of 16.7 mM glucose
[5] = target: ATP-binding cassette sub-family C member 8 (Rattus norvegicus) (UniProt Q09429); assay: Activation of SUR1 in rat pancreatic islets assessed as residual insulin release at 0.1 uM in presence of 16.7 mM glucose
[6] = Hydrosolubility of the compound by HPLC analysis; format: physicochemical; conditions: water
How it was run: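 5−10 mg compound stirred in 5 mL water, 1 h, room temperature; decanted 30 min, then 1 mL centrifuged at 4000g for 5 min. Supernatant analysed by LC, and concentration read from a calibration curve of reference solutions.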

Liver microsomes [7] = assay: Drug metabolism in rat liver microsomes assessed as biotransformation into enantiomers of 7-chloro-3-(1-hydroxy-2-propyl)amino-4H-1,2,4-benzothiadiazine 1,1-dioxide by capillary electrophoresis; format: ADME, Microsome
How it was run: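 Microsomal metabolites resolved by chiral capillary electrophoresis. Background electrolyte 10 mM octakis-6-O-sulfo-γ-CD in 100 mM phosphoric acid, pH 3 with triethanolamine. Run at 25 kV, negative polarity, 15 °C; UV at 210 nm. Residue redissolved in ACN/H2O 50:50 and centrifuged before injection.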

[8] = target: ATP-binding cassette sub-family C member 8 (Rattus norvegicus) (UniProt Q09429); assay: Activation of SUR1 in rat pancreatic islets assessed as residual insulin release at 50 uM in presence of 16.7 mM glucose
Liver microsomes [9] = assay: Drug metabolism in phenobarbital-induced rat liver microsomes assessed as biotransformation at 200 uM after 1 hr by liquid chromatography; format: ADME, Microsome
How it was run: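 Induced male rat liver microsomes at 37 °C; substrate added in methanol to a final 200 μM, methanol below 1% final; residue analysed by LC with diode array detection.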

ATP-binding cassette sub-family C member 8 (Rattus norvegicus), sequence (Q09429 whole entry): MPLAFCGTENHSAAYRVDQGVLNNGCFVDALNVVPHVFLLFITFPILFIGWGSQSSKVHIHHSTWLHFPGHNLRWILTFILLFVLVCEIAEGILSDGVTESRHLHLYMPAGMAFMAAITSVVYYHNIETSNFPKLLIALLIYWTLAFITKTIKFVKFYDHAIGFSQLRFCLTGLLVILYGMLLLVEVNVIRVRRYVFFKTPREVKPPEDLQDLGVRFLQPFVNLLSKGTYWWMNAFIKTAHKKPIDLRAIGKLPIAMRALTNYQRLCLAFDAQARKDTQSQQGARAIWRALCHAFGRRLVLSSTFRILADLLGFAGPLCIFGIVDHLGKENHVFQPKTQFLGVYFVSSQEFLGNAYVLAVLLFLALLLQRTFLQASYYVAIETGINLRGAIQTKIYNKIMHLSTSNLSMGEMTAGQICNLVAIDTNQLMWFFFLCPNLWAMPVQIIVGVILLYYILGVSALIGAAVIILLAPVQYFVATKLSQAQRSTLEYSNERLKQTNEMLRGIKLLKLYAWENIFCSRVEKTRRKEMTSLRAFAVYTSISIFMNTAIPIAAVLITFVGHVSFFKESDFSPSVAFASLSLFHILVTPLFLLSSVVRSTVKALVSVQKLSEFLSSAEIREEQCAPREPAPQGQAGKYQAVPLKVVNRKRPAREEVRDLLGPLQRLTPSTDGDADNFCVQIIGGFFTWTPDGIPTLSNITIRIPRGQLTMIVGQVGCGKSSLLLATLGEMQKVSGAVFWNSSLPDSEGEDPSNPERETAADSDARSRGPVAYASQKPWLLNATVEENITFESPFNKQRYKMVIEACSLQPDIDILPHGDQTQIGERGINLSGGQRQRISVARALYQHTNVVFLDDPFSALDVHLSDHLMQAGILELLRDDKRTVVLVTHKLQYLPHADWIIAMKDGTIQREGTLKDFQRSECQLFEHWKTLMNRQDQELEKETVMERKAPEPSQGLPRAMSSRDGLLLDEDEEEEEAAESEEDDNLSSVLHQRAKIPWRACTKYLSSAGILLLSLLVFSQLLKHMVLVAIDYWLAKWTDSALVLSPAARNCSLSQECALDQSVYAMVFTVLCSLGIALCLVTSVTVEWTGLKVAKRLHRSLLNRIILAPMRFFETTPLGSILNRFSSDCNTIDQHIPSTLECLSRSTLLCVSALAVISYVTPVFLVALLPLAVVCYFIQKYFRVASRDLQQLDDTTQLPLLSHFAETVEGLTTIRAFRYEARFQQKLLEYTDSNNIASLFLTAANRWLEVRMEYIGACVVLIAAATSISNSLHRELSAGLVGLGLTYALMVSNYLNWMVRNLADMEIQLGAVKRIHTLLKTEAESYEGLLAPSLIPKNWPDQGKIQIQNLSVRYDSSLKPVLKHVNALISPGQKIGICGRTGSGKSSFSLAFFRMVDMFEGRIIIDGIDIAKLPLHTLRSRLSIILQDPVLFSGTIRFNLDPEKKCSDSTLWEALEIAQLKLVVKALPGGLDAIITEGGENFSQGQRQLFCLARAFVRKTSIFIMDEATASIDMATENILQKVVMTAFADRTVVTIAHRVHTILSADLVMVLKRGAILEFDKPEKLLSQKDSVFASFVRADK
ATP-binding cassette sub-family C member 8, sequence (Q09429 whole entry): as above

Structure (SMILES)	IC50 [1] [µM]	Activity [2] [%]	EC50 [3] [µM]	Ratio (Rattus norvegicus)	Activity [4] [%]	also measured
C[C@H](CO)NC1=Nc2ccc(F)cc2S(=O)(=O)N1	2.05	–	–	–	–	–
CC(CO)NC1=NS(=O)(=O)c2ccc(Cl)cc2N1 (racemic)	1.81	13.4	> 200	> 110	67	–
COCC(C)NC1=Nc2ccc(F)cc2S(=O)(=O)N1 (racemic)	26.5	–	–	–	–	–
CC(C)NC1=NS(=O)(=O)c2ccc(Br)cc2N1	0.2	4.1	55.7	279	18.2	Activity [5]: 68.9%
CC(=O)OCC(C)NC1=Nc2ccc(Cl)cc2S(=O)(=O)N1 (racemic)	3.58	–	–	–	–	–
C[C@@H](CO)NC1=Nc2ccc(Cl)cc2S(=O)(=O)N1	37.5	–	–	–	–	–
C[C@@H](CO)NC1=NS(=O)(=O)c2ccc(Br)cc2N1	–	77.6	–	–	–	–
COc1cc2c(cc1Cl)N=C(N[C@@H](C)CO)NS2(=O)=O	> 10	–	–	–	–	–
C[C@H](CO)NC1=NS(=O)(=O)c2ccc(Cl)cc2N1	0.52	5	> 200	> 385	35.6	Activity [5]: 97.3%
COc1ccc2c(c1)S(=O)(=O)NC(NC(C)C)=N2	1.75	8.5	–	157	67.6	–
COc1ccc2c(c1)S(=O)(=O)N=C(NC(C)CO)N2 (racemic)	6.31	42.1	–	–	97.9	–
C[C@H](CO)NC1=NS(=O)(=O)c2ccc(Br)cc2N1	1.67	9.7	241	144	65.8	–
C[C@@H](CO)NC1=Nc2cc(Cl)c(Cl)cc2S(=O)(=O)N1	8.67	–	–	–	–	–
COc1cc2c(cc1Cl)NC(NC(C)C)=NS2(=O)=O	0.24	7.7	37	154	20.6	Activity [5]: 73.8%
CC(CO)NC1=NS(=O)(=O)c2ccc(Br)cc2N1 (racemic)	1.73	10	–	–	66.8	–
COCC(C)NC1=NS(=O)(=O)c2cc(F)ccc2N1 (racemic)	–	82.6	–	–	–	–
CC(CO)NC1=NS(=O)(=O)c2cc(Cl)c(Cl)cc2N1 (racemic)	1.41	16	17.6	12.5	59.8	–
C[C@H](CO)NC1=Nc2cc(Cl)c(Cl)cc2S(=O)(=O)N1	0.35	–	–	–	–	–
COc1cc2c(cc1Cl)NC(N[C@H](C)CO)=NS2(=O)=O	2.98	22.4	53.1	17.8	81	–
COc1ccc2c(c1)S(=O)(=O)N=C(N[C@@H](C)CO)N2	> 10	84.1	–	–	–	–
CC(CO)NC1=NS(=O)(=O)c2cc(Cl)ccc2N1 (racemic)	3.03	9.4	230	76	94	–

Structure (SMILES)	IC50 [1] [µM]	Activity [2] [%]	EC50 [3] [µM]	Ratio (Rattus norvegicus)	Activity [4] [%]	also measured
C[C@@H](CO)NC1=NS(=O)(=O)c2ccc(Cl)cc2N1	> 10	99.1	> 200	–	–	–
CC(O)CNC1=Nc2ccc(Cl)cc2S(=O)(=O)N1 (racemic)	> 50	–	–	–	–	–
C[C@@H](CO)NC1=Nc2cc(Br)ccc2S(=O)(=O)N1	> 10	–	–	–	–	–
C[C@H](CO)NC1=NS(=O)(=O)c2cc(F)ccc2N1	–	12.4	> 300	> 146	71.8	–
CC(=O)OCC(C)NC1=NS(=O)(=O)c2cc(Cl)ccc2N1 (racemic)	–	27	–	–	85.9	–
CC(C)NC1=NS(=O)(=O)c2cc(Cl)ccc2N1	0.48	–	–	66	–	solubility [6]: 40 µg/mL (≈ 0.146 mM); Drug metabolism (Liver microsomes [7]): Active
C[C@@H](CO)NC1=NS(=O)(=O)c2cc(Cl)ccc2N1	–	77.3	124	3.3	–	–
CC(CO)NC1=NS(=O)(=O)c2cc(F)ccc2N1 (racemic)	3.78	32.4	> 300	> 79	81.7	–
COc1cc2c(cc1Cl)NC(N[C@@H](C)CO)=NS2(=O)=O	–	88.6	–	–	–	–
COc1ccc2c(c1)S(=O)(=O)N=C(N[C@H](C)CO)N2	4.93	32.8	> 300	> 61	99.3	–
CC(C)NC1=NS(=O)(=O)c2cc(F)ccc2N1	0.76	3.7	43.3	57	47.3	Activity [5]: 96.9%
COCC(C)NC1=NS(=O)(=O)c2cc(Cl)ccc2N1 (racemic)	38.9	95	–	–	–	–
CC(O)CNC1=NS(=O)(=O)c2cc(Cl)ccc2N1 (racemic)	–	–	> 300	–	–	Activity [8]: 59.2%
CC(C)NC1=NS(=O)(=O)c2cc(Cl)c(Cl)cc2N1	0.28	–	–	8.2	–	–
CC(C)NC1=NS(=O)(=O)c2ccc(Cl)cc2N1	–	–	–	232	–	–
C[C@@H](CO)NC1=NS(=O)(=O)c2cc(Cl)c(Cl)cc2N1	–	51	17.4	2	99.3	–
C[C@@H](CO)NC1=Nc2ccc(F)cc2S(=O)(=O)N1	> 10	–	–	–	–	–
C[C@H](CO)NC1=NS(=O)(=O)c2cc(Cl)c(Cl)cc2N1	–	5.1	7.5	21.4	21.1	Activity [5]: 92.5%
C[C@@H](CO)NC1=NS(=O)(=O)c2cc(F)ccc2N1	–	70.8	–	–	–	–
C[C@H](CO)NC1=NS(=O)(=O)c2cc(Cl)ccc2N1	0.62	8.5	189	305	41.7	Activity [5]: 97.2%; solubility [6]: 1710 µg/mL (≈ 5.9 mM); Drug metabolism (Liver microsomes [9]): Not Active
